System: MS2 coat protein
Test: apparent Kd, MS2 coat protein; higher = weaker binding; RNA-MaP array; FMN 200 µM where present
In short: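 On Illumina sequencing-chip clusters, designs were transcribed by stalled E. coli RNA polymerase and titrated with SNAP-549-labelled MS2 coat protein (0.7 or 1.5 nM, doubling to 3 µM), without and then with constant ligand, in 100 mM Tris-HCl pH 7.5, 80 mM KCl, 4 mM MgCl2, BSA, DTT, yeast tRNA and Tween-20. Apparent Kd is the median of filtered per-cluster curve fits to green signal normalised to red-channel RNA signal and control-cluster median Fmax.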

[1] = designed as: ON switch for flavin mononucleotide, no ligand
[2] = ligand present: flavin mononucleotide, designed as: ON switch for flavin mononucleotide
[3] = designed as: OFF switch for flavin mononucleotide, no ligand
[4] = ligand present: flavin mononucleotide, designed as: OFF switch for flavin mononucleotide

| Sequence | apparent Kd [1] [nM] | apparent Kd [2] [nM] | apparent Kd [3] [nM] | apparent Kd [4] [nM] |
| --- | --- | --- | --- | --- |
| AAGGAAACCACAGGAUAUGGCUAGAAUAUCUAGCCAGAAGGGUGGUCGAAACCAUGUAAAUACAUGAGGAUCACCCAUGUGUCC | 345 | 378 |  |  |
| AGCUACGUUUCGUAGCAGCUAGAAAAGGAUAUUCAAUUUUUCACAUGAGGAUCACCCAUGUAUGUGAAGAAGGCGCCUAGAAAG | 50.4 | 35.9 |  |  |
| UGUUGUUCAGGAUAUGAUGUAUAAUACAUGAGGAUCACCCAUGUAGAUCCUGAAUUAACGUCAGAAGGGAAUGUUG |  |  | 15.1 | 17 |
| GAGUAGUUGAAAGGAUAUGCAUUGUUAUAGAAUGCAGAAGGUUCUAACAUGAGGAUCACCCAUGUAGGACUAUUCCUGUGUAUC | 12.1 | 9.82 |  |  |
| CUUAAAGACGAGAAGGCUGAUUUGACAUGAGCGUCAGCCGUGUAACAUGAGGAUCACCCAUGUGCGGAGGAUAUUGAUCUUGAG | 12.3 | 13.9 |  |  |
| UGGUACUAGGGAGGAUAUGGGAAGAUACAUGAGGAUCACCCAUGUUUAAGAAUGCCGACAGGCAACUAGAAGGCCCUAGUACCU | 414 | 20.2 |  |  |
| GCCUUACCGGUCAGGAUAUACAUUUGUCACUCCUUGUAGAAGGGACAUGAGGAUCACCCAUGUACAUUACAUUC |  |  | 29 | 28.6 |
| CCUGGCACAUAGAAGGGUACAUGGCCUCUGCUACAUGAGGAUCACCCAUGUGCAGGAUAUGUGUGCCAGACUAUGCCGGUGUAA |  |  | 20.2 | 16.1 |
| CGAUAACAUAGUUAUCCGUAACGGACAUGAGGAUCACCCAUGUAGGAUAUGUUACUCCACGAGUAACAGAAGGACAUGAGUCUU |  |  | 19.3 | 95.7 |
| UGCCUGCAGUCAGGAUAUGAUAACUGGGUAUGGUCUUUGUAACGACAUGAGGAUCACCCAUGUUUUUAGAAGGGACGUGUCAGC |  |  | 363 | 127 |
| CAGGUAGACUGAGGAUAUACAAUAAAGACCUAGUCUAUCUAGGUCAUCACAUGAGGAUCACCCAUGUAGAAGGCAGUCUGCCUG |  |  | 18.5 | 38.2 |
| UGGUACUAGGGAGGAUAUGGGAAGAUACAUGAGGAUCACCCAUGUUUAAGAAUGACGAGAGGCAACUAGAAGGCCCUAGUACCU | 328 | 25.9 |  |  |
| CGUUUAUAUAUGGGUUUAUAUUAUGAGGAUAUCAAUAUUUAAUACAUGAGGAUCACCCAUGUUACUGAGAAGGCAUAAUUAACG |  | 6.99 |  |  |
| GGAUUAAUAGUCCACAUGAGGAUCACCCAUGUAGUAUUUUGCAAGGAUAUGGUGGGACUUCGUGGCCAGAAGGUGUAAAGGAUC | 128 | 99.2 |  |  |
| UGUGCCUCGAGAGGAUAUAUACAUGAGGAUCACCCAUGUAACGAGGUGGAAACACCUCGAAAUGUAUAGAAGGCUCGAGGCACA |  |  | 27.7 | 49.6 |
| CGGCGGAAAGGAUAUGCAGUAAUAUCCAAAUGUGGGCCACGACAUGAGGAUCACCCAUGUAGAAGGUUCAGCCG |  |  | 14.7 | 13.6 |
| CUGCCGUAGGAGAAGGACGGCGGGUUAUUUUUGUACAUGAGGAUCACCCAUGUAGGAUAUCCUACGUCAGGCGGCCUACUACAG |  |  | 13.7 | 19.8 |
| CUUUAGCUAGGAUAUACAUGAGGAUCACCCAUGUUAGCGGUCAAUUGGGCCGCGGGUUGUAGAAGGAGCAUUAA |  |  | 32.5 | 53.4 |
| CUCCUGCAAGGAUAUACAUAGUGACGUCUGUUUAAUCUUAAACAUGAGGAUCACCCAUGUAGAAGGUGCGUCAC |  |  | 16.7 | 18.1 |
| GCUGCAUAGGCAGGAUAUGCAACAAUUAGAAUAAAAUAUAACUAAUUGACAUGAGGAUCACCCAUGUAGAAGGGCCUGUGCAGU |  |  | 21.1 | 19.6 |
| AAAGAGACAGGAUAUACAUGGGUGAUAAAAAUCAUGUAAAAACAUGAGGAUCACCCAUGUAGAAGGGUCUCAAA |  |  | 26.9 | 22.8 |

| Sequence | apparent Kd [1] [nM] | apparent Kd [2] [nM] | apparent Kd [3] [nM] | apparent Kd [4] [nM] |
| --- | --- | --- | --- | --- |
| GGGAAGUGAGGAUAUGCUGCUCGUCACUUGCGUGAUGAGUAGCAGAAGGUACAUGAGGAUCACCCAUGUAAAAA |  |  | 29.6 | 19 |
| GGAUUUUACUAGUUUUCUAAACAUGAGGAUCACCCAUGUUUUUAGGAUAUCAGCGUGAAACACGCUGAGAAGGAAGAACAAUCC |  |  | 15.7 | 18.2 |
| GCAGCGCAUGUAGGAUAUCGGUCAGUUUCUGAUCGAGAAGGACAUGAGGAUCACCCAUGUAAAUUACCGACUUUGUCGGGCUGC |  |  | 10.2 | 39.2 |
| AAGGCGGCUCAGGCCGAGUUUCGCAGAAGGGCACAUGAGGAUCACCCAUGUACCUGGUCUGAUGUGCAGGAUAUGUGAGUCAGC |  |  | 5.6 | 10.4 |
| GACUACGAGGGAGGAUAUCCUCAUUAAAAUGGUGGAGAAGGCCCUCUACAUGAGGAUCACCCAUGUAUCGCUAUAGUCAGAAAU | 10.8 | 6.53 |  |  |
| GAGGAACAUGAGGAUCACCCAUGUGAGGAUAUGCAUAGCGAGGUAGUAGAAGUUGAAUGCAGAAGGUACACGGA |  |  | 36 | 30.3 |
| AACAAUCUAUCUGAGGAUAUCAUGAAAUAAACAUGAGGAUCACCCAUGUGUAGGAAAACUGCAUAUGAGAAGGCAGAUAGAUUGA | 930 | 43.5 |  |  |
| ACUCUGCGAGGAUAUACAUGAGGAUCACCCAUGUGCGAGUUACUUGUGAGGUCGGUUGGUAGAAGGCGCGGAGA |  |  | 99.4 | 134 |
| GUCAGCUCAUGAGGAUAUACAACACUGCUUCGGCAGUGUAUUAAGAUCACAUGAGGAUCACCCAUGUAGAAGGCACGAGCUGAU |  |  | 12.9 | 258 |
| CUGUUCCGUGUAGGAUAUGCAUAUUCUCAUUAUGCAGAAGGACAUGAGGAUCACCCAUGUAUGUUAUUAUCAUAUGUUACAUGU |  |  | 37.5 | 321 |
| CGUUUCAUGUCAGGAUAUCCGCGCAGCUUUACGCACGAUAUAAGGGAGCUUGGAGAAGGGACAUGAGGAUCACCCAUGUGCCUC |  |  | 8.6 | 12.4 |
| AUCUAAGAAUUAAUUGUGACUGACAGAAGGCAAUAGAAUGAGACCGACAUGAGGAUCACCCAUGUUGAGGAUAUGUCUUGCUAC |  |  | 6.53 | 6.74 |
| GUGUGCAGAGGAUAUACAGAGGAAAAGAAAAGAGAAGGGAGACAUGAGGAUCACCCAUGUAGAAGGCUGAGUGU |  |  | 64.4 | 91.8 |
| UUUUAACAUGAGGAUCACCCAUGUGAGGAUAUCGAAAUUUAUAUUAAUAUUAUUAAUACGAGAAGGCACAUUUU |  |  | 36.9 | 61.8 |
| AAACAUGUCCGAGGAUAUCUGGAAACAUUUUCAAGAGAAGGCGGACAUGAGGAUCACCCAUGUCUCUCCUCAUCAACCACAAAU |  |  | 8.83 | 56.2 |
| GCCGGAUUUGUGAGGAUAUACCUAUGGAUACAUAGGUAGAAGGCACAUGAGGAUCACCCAUGUUCCUCACCGGC |  |  | 33 | 288 |
| AUAAAACAUGAGGAUCACCCAUGUCAGGAUAUACCAUUCCCAUGCCAGCAUUAAAAUGGUAGAAGGGACAUGGC |  |  | 49.2 | 27.2 |
| UGUGUGUCAGGAUAUCGCGCGCGCGCGGAAAUGUGUGUGUGUGAGAAGGGACAUGAGGAUCACCCAUGUGCGCG |  |  | 115 | 263 |
| GCACUUACGUUAGGAUAUGGAUCGGAAAACGAUCCAGAAGGAAUAUGGGAACAUGAGGAUCACCCAUGUUCCGCAGACAAGUGC | 96.5 | 39 |  |  |
| UUAAUUAAAGUGAGGAUAUCUAGAGCCUCGGCUCUAGAGAAGGCACAUGAGGAUCACCCAUGUCUCAAUUAAUU |  |  | 15.7 | 26.8 |
| GCCGUGAUAGCAGGAUAUGCUCCGGUUGCUCAUACAUGAGGAUCACCCAUGUCACGUGCGGUGGUGCAGAAGGGUUGAAGCGAA | 748 | 219 |  |  |
